Source: ChEMBL document CHEMBL3351818, “Synthesis and biological evaluation of novel 3,4-diaryl-1,2,5-selenadiazol analogues of combretastatin A-4” (Eur J Med Chem, 2014)
Activity calls are given as the source filed them. No cut-off for these calls is given here.

Key:
[1] = Antiproliferative activity against human HT1080 cells after 72 hrs by MTT assay; type: functional, cell-based; conditions: HT-1080, 72 h
How it was run: (§1)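 Cells were seeded at 1–3 × 10⁴/well, depending on growth rate, and grown 24 h. Triplicate wells were then exposed to agents for 72 h at 37 °C in 5% CO₂. IC50 is the concentration giving 50% absorbance reduction versus vehicle, averaged from ≥3 independent experiments. SGC-7901 and HT-1080 were cultured in RPMI-1640 with 10% FBS.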

KB = test: Antiproliferative activity against human KB cells after 72 hrs by MTT assay; type: functional, cell-based; how it was run: as §1
[2] = Antiproliferative activity against human SGC7901 cells after 72 hrs by MTT assay; type: functional, cell-based; conditions: SGC-7901, 72 h; how it was run: as §1
[3] = Cell cycle arrest in human HT1080 cells assessed as accumulation at G2/M phase at 75 nM after 24 hrs using propidium iodide staining by FACScan flow cytometry (reference value: 29.27 %); type: functional, cell-based; conditions: HT-1080
How it was run: (§2)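 HT-1080 cells (8 × 10⁴) exposed 24 h to test agent or 0.05% DMSO vehicle. Harvested by centrifugation, PBS-washed, fixed in ice-cold 70% ethanol, then RNase-treated 30 min at 37 °C. Propidium iodide 50 µg/mL applied 30 min at 4 °C in the dark before FACScan flow cytometry. Repeated at least three times.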

[4] = Cell cycle arrest in human HT1080 cells assessed as accumulation at G0/G1 phase at 75 nM after 24 hrs using propidium iodide staining by FACScan flow cytometry (Rvb =52.17 %); type: functional, cell-based; conditions: HT-1080; how it was run: as §2
[5] = Cell cycle arrest in human HT1080 cells assessed as accumulation at sub-G1 phase at 100 nM after 24 hrs using propidium iodide staining by FACScan flow cytometry; type: functional, cell-based; conditions: HT-1080; how it was run: as §2
[6] = Cell cycle arrest in human HT1080 cells assessed as accumulation at G2/M phase at 100 nM after 24 hrs using propidium iodide staining by FACScan flow cytometry (reference value: 29.27 %); type: functional, cell-based; conditions: HT-1080; how it was run: as §2
Tubulin (Homo sapiens) [7] = biological target: T1, Tubulin (Homo sapiens) (UniProt P68371+Q9H4B7+P0DPH7+P68366+Q13509+Q71U36+P04350+Q3ZCM7+P07437+P68363+Q9BQE3+Q6PEY2+Q13885+Q9BVA1+Q9BUF5); test: Inhibition of tubulin (unknown origin) polymerization at 8 uM measured for 90 mins by fluorescence assay; type: protein-complex assay
[8] = Cell cycle arrest in human HT1080 cells assessed as accumulation at G2/M phase at 50 nM after 24 hrs using propidium iodide staining by FACScan flow cytometry (reference value: 29.27 %); type: functional, cell-based; conditions: HT-1080; how it was run: as §2
[9] = Cell cycle arrest in human HT1080 cells assessed as accumulation at S phase at 150 nM after 24 hrs using propidium iodide staining by FACScan flow cytometry (reference value: 18.56 %); type: functional, cell-based; conditions: HT-1080; how it was run: as §2
Tubulin (Homo sapiens) [10] = biological target: T1, Tubulin (Homo sapiens); test: Inhibition of tubulin (unknown origin) polymerization at 4 uM measured for 90 mins by fluorescence assay; type: protein-complex assay
[11] = Cell cycle arrest in human HT1080 cells assessed as accumulation at G2/M phase at 25 nM after 24 hrs using propidium iodide staining by FACScan flow cytometry (reference value: 29.27 %); type: functional, cell-based; conditions: HT-1080; how it was run: as §2
Tubulin (Homo sapiens) [12] = biological target: T1, Tubulin (Homo sapiens); test: Inhibition of tubulin (unknown origin) polymerization measured for 90 mins by fluorescence assay; type: protein-complex assay
Tubulin (Homo sapiens) [13] = biological target: T1, Tubulin (Homo sapiens); test: Inhibition of tubulin (unknown origin) polymerization at 1 uM measured for 90 mins by fluorescence assay; type: protein-complex assay
[14] = Cell cycle arrest in human HT1080 cells assessed as accumulation at S phase at 100 nM after 24 hrs using propidium iodide staining by FACScan flow cytometry (reference value: 18.56 %); type: functional, cell-based; conditions: HT-1080; how it was run: as §2
[15] = Cell cycle arrest in human HT1080 cells assessed as accumulation at S phase at 25 nM after 24 hrs using propidium iodide staining by FACScan flow cytometry (reference value: 18.56 %); type: functional, cell-based; conditions: HT-1080; how it was run: as §2
[16] = Cell cycle arrest in human HT1080 cells assessed as accumulation at sub-G1 phase at 150 nM after 24 hrs using propidium iodide staining by FACScan flow cytometry; type: functional, cell-based; conditions: HT-1080; how it was run: as §2
[17] = Cell cycle arrest in human HT1080 cells assessed as accumulation at sub-G1 phase at 75 nM after 24 hrs using propidium iodide staining by FACScan flow cytometry; type: functional, cell-based; conditions: HT-1080; how it was run: as §2
[18] = Cell cycle arrest in human HT1080 cells assessed as accumulation at G2/M phase at 150 nM after 24 hrs using propidium iodide staining by FACScan flow cytometry (reference value: 29.27 %); type: functional, cell-based; conditions: HT-1080; how it was run: as §2
[19] = Cell cycle arrest in human HT1080 cells assessed as accumulation at S phase at 75 nM after 24 hrs using propidium iodide staining by FACScan flow cytometry (reference value: 18.56 %); type: functional, cell-based; conditions: HT-1080; how it was run: as §2
HT-1080 [20] = test: Disruption of microtubule network in human HT1080 cells assessed as loss of the radial distribution of structured microtubules at 2 times IC50 after 12 hrs by immunofluorescence staining method; type: cell-based
How it was run: (§3)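 HT-1080 cells seeded at 1 × 10⁴/well, grown 24 h, then given vehicle or agent for 12 h. Fixed in 4% formaldehyde/PBS 30 min at −20 °C, permeabilised with 0.1% Triton X-100 5 min, and blocked with 5% BSA. Anti-α-tubulin (1:100) applied overnight at 4 °C, then FITC anti-mouse secondary (1:1000) 3 h at 37 °C, with DAPI counterstain.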

Tubulin (Homo sapiens) [21] = biological target: T1, Tubulin (Homo sapiens); test: Inhibition of tubulin (unknown origin) polymerization at 2 uM measured for 90 mins by fluorescence assay; type: protein-complex assay
HT-1080 [22] = test: Disruption of microtubule network in human HT1080 cells assessed as cell detachment at 2 times IC50 after 12 hrs by immunofluorescence staining method; type: cell-based; how it was run: as §3
[23] = Cell cycle arrest in human HT1080 cells assessed as accumulation at G0/G1 phase at 100 nM after 24 hrs using propidium iodide staining by FACScan flow cytometry (Rvb =52.17 %); type: functional, cell-based; conditions: HT-1080; how it was run: as §2
[24] = Cell cycle arrest in human HT1080 cells assessed as accumulation at G0/G1 phase at 150 nM after 24 hrs using propidium iodide staining by FACScan flow cytometry (Rvb =52.17 %); type: functional, cell-based; conditions: HT-1080; how it was run: as §2
[25] = Cell cycle arrest in human HT1080 cells assessed as accumulation at sub-G1 phase at 50 nM after 24 hrs using propidium iodide staining by FACScan flow cytometry; type: functional, cell-based; conditions: HT-1080; how it was run: as §2
[26] = Cell cycle arrest in human HT1080 cells assessed as accumulation at G2/M phase after 24 hrs using propidium iodide staining by FACScan flow cytometry; type: functional, cell-based; conditions: HT-1080; how it was run: as §2
[27] = Cell cycle arrest in human HT1080 cells assessed as accumulation at sub-G1 phase at 25 nM after 24 hrs using propidium iodide staining by FACScan flow cytometry; type: functional, cell-based; conditions: HT-1080; how it was run: as §2
HT-1080 [28] = test: Disruption of microtubule network in human HT1080 cells assessed as cell rounding at 2 times IC50 after 12 hrs by immunofluorescence staining method; type: cell-based; how it was run: as §3
[29] = Cell cycle arrest in human HT1080 cells assessed as accumulation at S phase at 50 nM after 24 hrs using propidium iodide staining by FACScan flow cytometry (reference value: 18.56 %); type: functional, cell-based; conditions: HT-1080; how it was run: as §2
[30] = Cell cycle arrest in human HT1080 cells assessed as accumulation at G0/G1 phase at 50 nM after 24 hrs using propidium iodide staining by FACScan flow cytometry (Rvb =52.17 %); type: functional, cell-based; conditions: HT-1080; how it was run: as §2
[31] = Cell cycle arrest in human HT1080 cells assessed as accumulation at G0/G1 phase at 25 nM after 24 hrs using propidium iodide staining by FACScan flow cytometry (Rvb =52.17 %); type: functional, cell-based; conditions: HT-1080; how it was run: as §2

COc1cc(-c2n[se]nc2-c2ccc(Br)cc2)cc(OC)c1OC
IC50 [1]: 7.4 µM
IC50 (KB): 7860 nM
IC50 [2]: 10.9 µM

COc1cc(-c2n[se]nc2-c2ccc(O)cc2)cc(OC)c1OC
IC50 [1]: 15 µM
IC50 (KB): 15800 nM
IC50 [2]: > 30 µM

COc1ccc(-c2n[se]nc2-c2cc(OC)c(OC)c(OC)c2)cc1[N+](=O)[O-]
IC50 [1]: 24.8 µM
IC50 (KB): 10100 nM
IC50 [2]: > 30 µM

c1ccc2cc(-c3n[se]nc3-c3ccc4c(c3)OCO4)ccc2c1
IC50 [1]: 23.3 µM
IC50 (KB): 10400 nM
IC50 [2]: 17.3 µM

CCOc1ccc(-c2n[se]nc2-c2cc(OC)c(OC)c(OC)c2)cc1
IC50 [1]: 0.16 µM
IC50 (KB): 420 nM
IC50 [2]: 0.23 µM

COc1ccc(-c2n[se]nc2-c2ccc3c(c2)OCO3)cc1
IC50 [1]: > 30 µM
IC50 (KB): 5210 nM
IC50 [2]: 8.28 µM

COc1ccc(/C=C\c2cc(OC)c(OC)c(OC)c2)cc1O [COMBRETASTATIN A4]
IC50 [1]: 0.0076 µM
IC50 (KB): 13 nM
IC50 [2]: 0.028 µM

CCOc1ccc(-c2n[se]nc2-c2cc(OC)c(OC)c(OC)c2)cc1Br
IC50 [1]: 3.46 µM
IC50 (KB): 930 nM
IC50 [2]: 12.8 µM

CCOc1ccc(-c2n[se]nc2-c2cc(OC)c(OC)c(OC)c2)cc1N
IC50 [1]: 10.1 µM
IC50 (KB): 99 nM
IC50 [2]: 0.14 µM

COc1ccc(-c2n[se]nc2-c2cc(OC)c(OC)c(OC)c2)cc1
IC50 [1]: 0.084 µM
IC50 (KB): 31 nM
IC50 [2]: 0.063 µM

COc1ccc(-c2n[se]nc2-c2cc(OC)c(OC)c(OC)c2)cc1N
IC50 [1]: 0.026 µM
IC50 (KB): 11 nM
IC50 [2]: 0.021 µM

COc1cc(-c2n[se]nc2-c2cccc(OCc3ccccc3)c2)cc(OC)c1OC
IC50 [1]: > 30 µM
IC50 (KB): 10700 nM
IC50 [2]: > 30 µM

COc1ccc(-c2n[se]nc2-c2ccc3c(c2)OCO3)cc1N
IC50 [1]: 13.5 µM
IC50 (KB): 1870 nM
IC50 [2]: > 30 µM

COc1cc(-c2n[se]nc2-c2cccc(O)c2)cc(OC)c1OC
IC50 [1]: 5.98 µM
IC50 (KB): > 30000 nM
IC50 [2]: > 30 µM

CNc1cc(-c2n[se]nc2-c2cc(OC)c(OC)c(OC)c2)ccc1OC
IC50 [1]: 0.98 µM
IC50 (KB): 1520 nM
IC50 [2]: > 30 µM

COc1ccc(-c2n[se]nc2-c2ccc3c(c2)OCO3)cc1O
IC50 [1]: 0.73 µM
IC50 (KB): 2380 nM
IC50 [2]: 3.68 µM

COc1ccc(-c2n[se]nc2-c2cc(OC)c(OC)c(OC)c2)cc1O
Activity [3]: 45.2%
Activity [4]: 37.2%
Activity [5]: 18.1%
Activity [6]: 72.4%
inhibition (Tubulin (Homo sapiens) [7]): 97.6%
IC50 [1]: 0.021 µM
IC50 (KB): 3.9 nM
Activity [8]: 32.4%
Activity [9]: 5.82%
inhibition (Tubulin (Homo sapiens) [10]): 65%
Activity [11]: 71.9%
inhibition (Tubulin (Homo sapiens) [12]): Dose-dependent effect
inhibition (Tubulin (Homo sapiens) [13]): 20.4%
Activity [14]: 4.07%
Activity [15]: 3.1%
Activity [16]: 10.9%
Activity [17]: 4.39%
Activity [18]: 80.7%
Activity [19]: 13.3%
Activity (HT-1080 [20]): Active
inhibition (Tubulin (Homo sapiens) [21]): 48.8%
Activity (HT-1080 [22]): Active
Activity [23]: 5.46%
Activity [24]: 2.61%
IC50 [2]: 0.019 µM
Activity [25]: 2.47%
Activity [26]: Dose-dependent effect
Activity [27]: 15.7%
Activity (HT-1080 [28]): Active
Activity [29]: 16%
Activity [30]: 49.1%
Activity [31]: 3.93%

COc1cc(-c2n[se]nc2-c2ccc(O)c(Br)c2)cc(OC)c1OC
IC50 [1]: 16.4 µM
IC50 (KB): 4800 nM
IC50 [2]: > 30 µM

COc1ccc(-c2n[se]nc2-c2cc(OC)c(OC)c(OC)c2)cc1Br
IC50 [1]: 2.59 µM
IC50 (KB): 3060 nM
IC50 [2]: > 30 µM

COc1ccc(-c2n[se]nc2-c2cc(OC)c(OC)c(OC)c2)cc1OCc1ccccc1
IC50 [1]: > 30 µM
IC50 (KB): > 30000 nM
IC50 [2]: > 30 µM

COc1cc(-c2n[se]nc2-c2ccc3ccccc3c2)cc(OC)c1OC
IC50 [1]: 1.11 µM
IC50 (KB): 770 nM
IC50 [2]: 2.35 µM

COc1ccc(-c2n[se]nc2-c2ccc3c(c2)OCO3)cc1[N+](=O)[O-]
IC50 [1]: > 30 µM
IC50 (KB): > 30000 nM
IC50 [2]: > 30 µM
